Laboratory results from ChEMBL document CHEMBL1122141, “Potential radiosensitizing agents. 4. 2-Nitroimidazole nucleosides” (J Med Chem, 1982).

Legend:
[1] = Partition coefficient of the compound; assay type: ADME; conditions: octanol/water
V79 [2] = assay: In vitro radiosensitizing activity against V-79 hypoxic cells was determined in the presence of the sensitizer under nitrogen at a concentration of 1.0 mM; assay type: functional, Cricetulus griseus
Method in brief: (§1)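 Asynchronous monolayer V-79 Chinese hamster cells from exponential cultures, plated in dishes and made hypoxic by purging sealed containers with 95% nitrogen/5% CO2. Drug exposure was 1 h at 37 °C under hypoxia, followed by cobalt-60 irradiation (~240 rad/min, 400–2700 rad). Colonies were grown 6 days at 37 °C, then fixed in ethanol, stained with methylene blue and counted. SER = D0 of hypoxic controls / D0 of drug-treated hypoxic cells.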

V79 [3] = assay: In vitro radiosensitizing activity against V-79 hypoxic cells was determined in the presence of the sensitizer under nitrogen at a concentration of 0.5 mM; assay type: functional, Cricetulus griseus; method in brief: as §1
V79 [4] = assay: In vitro radiosensitizing activity against V-79 hypoxic cells was determined in the presence of the sensitizer under nitrogen at a concentration of 0.25 mM; assay type: functional, Cricetulus griseus; method in brief: as §1
V79 [5] = assay: In vitro radiosensitizing activity against V-79 Hypoxic cells was determined in the presence of the sensitizer under nitrogen at a concentration of 0.1 mM; assay type: functional, Cricetulus griseus; method in brief: as §1
V79 [6] = assay: In vitro radiosensitizing activity against V-79 hypoxic cells was determined in the presence of the sensitizer under nitrogen at a concentration of 0.05 mM; assay type: functional, Cricetulus griseus; method in brief: as §1

Structure (SMILES)	Partition coefficient [1]	SER (V79 [2]; in the assay text read “0.01 mM” for “1.0 mM”)	SER (V79 [3])	SER (V79 [4])	SER (V79 [2])	SER (V79 [5])	SER (V79 [6])
O=C(OC[C@H]1O[C@@H](n2ccnc2[N+](=O)[O-])[C@H](OC(=O)c2ccccc2)[C@@H]1OC(=O)c1ccccc1)c1ccccc1	15.66	1					
O=[N+]([O-])c1nccn1C1SC(CO)C(O)C(O)C1O (stereo not drawn)	0.22		1.4	1.2	1.7		
O=[N+]([O-])c1nccn1C1OC(CO)C(O)C(O)C1O (stereo not drawn)	0.04				1		
COC(=O)C1(n2ccnc2[N+](=O)[O-])CC(OC(C)=O)C(NC(C)=O)C(C(OC(C)=O)C(COC(C)=O)OC(C)=O)O1 (stereo not drawn)	2.56		1.4	1.2	1.6		
O=[N+]([O-])c1nccn1C1O[C@H](CO)[C@@H](O)[C@H]1O (stereo partly drawn)	0.07		1.4				

The next lines start with results.

Partition coefficient [1]	Structure (SMILES)	SER (V79 [2]; in the assay text read “0.01 mM” for “1.0 mM”)	SER (V79 [3])	SER (V79 [4])	SER (V79 [2])	SER (V79 [5])	SER (V79 [6])
3.31	CC(=O)OCC1OC(n2ccnc2[N+](=O)[O-])C(OC(C)=O)C(OC(C)=O)C1OC(C)=O (stereo not drawn)					1.2	
4.22	CC(=O)OCC1SC(n2ccnc2[N+](=O)[O-])C(OC(C)=O)C(OC(C)=O)C1OC(C)=O (stereo not drawn)						1.1
